Source: PubChem BioAssay
Only some compounds are listed: those with a hit (about 4.1% of all), similar ones and a draw of the others.
KCNK9 inh = human KCNK9 channel inhibition. B-score at 10 µM. AID 488922. Q9NPC2. 310,000 compounds, 1.2% hits. HEK293 KCNK9, FluxOR thallium flux fluorescence; hits give low values;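 active = ratio B-score over 3 SD below the library mean, with starting fluorescence within 5 SD of its mean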;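 also: negative B-score means less thallium flux so channel inhibition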
Target sequence (Q9NPC2 whole entry, looked up): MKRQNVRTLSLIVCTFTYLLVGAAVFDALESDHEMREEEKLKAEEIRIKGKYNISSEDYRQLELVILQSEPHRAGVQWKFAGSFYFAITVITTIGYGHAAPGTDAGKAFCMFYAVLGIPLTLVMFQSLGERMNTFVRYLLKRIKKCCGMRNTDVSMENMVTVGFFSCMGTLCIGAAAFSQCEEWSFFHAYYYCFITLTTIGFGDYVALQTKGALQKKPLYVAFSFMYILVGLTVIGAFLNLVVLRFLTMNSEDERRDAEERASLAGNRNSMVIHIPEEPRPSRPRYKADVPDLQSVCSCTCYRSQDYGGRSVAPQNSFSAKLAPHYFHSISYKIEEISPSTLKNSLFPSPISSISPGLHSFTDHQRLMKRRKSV
KCNK3 block = human KCNK3 channel inhibition, primary screen; O14649; CHO-KCNK3 thallium flux, FluxOR fluorescence; hits give low values; B-score at 10 µM; 340,000 compounds, 0.84% hits;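 active = B-score under library mean minus 4 SD, starting fluorescence ratio at most library mean plus 5 SD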;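 also: more negative B-score means stronger inhibition of thallium flux through KCNK3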
KCNQ1 inh = inhibitors of human KCNQ1 potassium channel; CHO-K1 KCNQ1, FluxOR thallium flux fluorescence; hits give high values; B-score at 10 µM; 310,000 compounds, 1.3% hits;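 active = compounds whose thallium flux B-score, printed positive for inhibition, exceeds three library SD while starting fluorescence stays within three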;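 also: channel opened by potassium depolarization with thallium stimulus after 20 min compound exposure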
KCNQ1 pot = potentiates or activates the human KCNQ1 potassium channel | P51787 | CHO-K1 KCNQ1, thallium flux FluxOR fluorescence; hits give high values | B-score at 10 µM | 310,000 compounds, 0.35% hits;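 active = fluorescence ratio B-score, a plate-corrected score, at least three library SD, with initial intensity B-score within 5 SD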
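assay system = CHO-K1 cells stably expressing KCNQ1 | medium = assay buffer, equal DMSO in all wells | timing = 37 °C overnight plating, 90-min dark dye load, 20-min compound pretreatment | measured by = kinetic FluxOR thallium fluorescence, 10-s 1-Hz baseline, 110-s post-stimulus read | measure = fluorescence change relative to baseline, converted to B score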
hERG rescue = compounds protecting human hERG from proarrhythmic drug block. activation (rescue from dofetilide block), less the hit threshold, % at 10 µM. Q12809. AID 1511. 310,000 compounds, 0.51% hits. CHO-hERG, FluxOR thallium flux, dofetilide IC70 present;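 active = activation above the mean of controls blocked by dofetilide plus 5 SD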;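 also: thallium influx through hERG after potassium depolarization seen as dye fluorescence rise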
KCC2 mod = modulators of human KCC2 chloride dependent transport; 190,000 compounds, 2.2% hits; KCC2 cells, thallium flux FluoZin-2 fluorescence; B-score of Tl+ flux slope (higher = more flux/activation; lower = inhibition) at 10 µM;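 active = thallium flux slope and its plate-corrected score both differing from the plate sample mean at a set confidence after two filtering rounds, in either direction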;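 also: slope of fluorescence scaled to starting intensity during 10 to 20 s after thallium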
Hits are given with their value; i = inactive; nt = no result given.

SMILES | KCNK9 inh | KCNK3 block | KCNQ1 inh | KCNQ1 pot | hERG rescue | KCC2 mod
COc1cccc(CN2CCN(Cc3cc4ccccc4[nH]3)CC2CCO)c1 (stereo not given) | i | i | i | 13 | i | i
O=C(c1cccc(S(=O)(=O)N2CCCc3ccccc32)c1)N1CCN(c2ccccc2)CC1 | nt | -9.5 | nt | nt | nt | nt
Cc1ccc(-c2nnc(Sc3nc4ccccc4o3)c3ccccc23)cc1 | i | i | i | i | i | i
O=C(c1cccc(S(=O)(=O)N2CCc3ccccc32)c1)N1CCc2ccccc2C1 | nt | -9.4 | nt | nt | nt | nt
CCOc1ccc(CCNC(=O)COC(=O)c2nccnc2N)cc1OCC | i | i | i | i | i | nt
O=c1c2cccnc2n(-c2ccccc2)n1Cc1ccc(Cl)cc1 | i | i | i | 14 | i | i
COc1ccc(/C=N/n2c(C)cc(C)c(C(N)=O)c2=O)cc1 | i | i | i | i | 6.5 | i
Cc1nn(-c2ccccc2)c(C)c1/C=N/NC(=O)c1cccs1 | -7.82 | i | i | i | i | i
CCN(CC)S(=O)(=O)c1cc(C(=O)Nc2cc(S(=O)(=O)N3CCOCC3)ccc2N2CCN(C)CC2)ccc1C | nt | i | nt | nt | nt | nt
CCN1C[C@@H]2[C@@H]3C(=O)N(Cc4ccccc4)C(=O)[C@@H]3[C@](C)(C1=O)N2C(=O)c1ccc(C(F)(F)F)cc1 | nt | i | nt | nt | nt | nt
CC(NC(=O)CSc1nc2ccccc2n1C)c1ccccc1 (stereo not given) | i | i | i | i | i | nt
C=CCNC(=O)N1CCc2[nH]c3ccc(F)cc3c2C1 | i | i | i | i | i | nt
FC(F)(F)c1cccc(NC(=S)Nc2ccc(Cl)cc2Cl)c1 | i | i | i | i | i | 4.5
CC(=O)Oc1ccc2c(c1)O/C(=C\c1ccncc1)C2=O | i | i | 9 | i | i | i
CCOc1cc2c(cc1OC)C(NC(=O)c1ccco1)CC2=O (stereo not given) | i | i | i | i | i | nt
CN(C(=O)CSc1nc(C2CC2)n(-c2ccccc2)n1)C1CCS(=O)(=O)C1 (stereo not given) | nt | i | nt | nt | nt | nt
Cn1cc(/C=C2\SC(=S)N(NC(=O)c3cccc(Cl)c3)C2=O)c2ccccc21 | nt | i | nt | nt | nt | i
COc1ccc2nc(C)cc(Nc3ccc(C)cc3)c2c1 | i | i | i | i | i | nt
COc1ccc2c(c1)[C@H]1[C@H](CO2)[C@H](c2ccccc2)[C@]2(C)C(=O)N(Cc3ccc(C)cc3)CC(=O)N12 | nt | i | nt | nt | nt | nt
CSc1ccccc1NC(=O)C(C)N(C)CC(=O)N1CCN(Cc2ccccc2)CC1 (stereo not given) | nt | i | nt | nt | nt | nt
Cn1nc(C(F)(F)F)cc1-c1ccc(/C=C(\C#N)C(=O)c2ccccc2)s1 | i | i | 8 | i | i | i
CN(C)/C=C1\NC(=S)N(c2ccccc2)C1=O | i | i | i | i | i | i
O=C(NCc1ccco1)c1ccc2c(c1)N(Cc1ccc(Cl)cc1)CCS2 | -6.81 | i | i | i | i | i
CN(C)c1nc(C#N)nc(N(C)C)n1 | i | i | i | i | 10 | i
O=C(Nc1ccc(F)cc1)c1oc2ccccc2c1NC(=O)C1CC1 | i | i | i | i | i | nt
SMILES | KCNK9 inh | KCNK3 block | KCNQ1 inh | KCNQ1 pot | hERG rescue | KCC2 mod
CCCn1nc(C(=O)N2CCN(S(=O)(=O)c3ccc(C)c(C)c3)CC2)c2ccccc2c1=O | nt | -9.51 | nt | nt | nt | nt
CCCCCOc1ccc(/C=C/c2c([N+](=O)[O-])c(=O)n(C)c(=O)n2C)cc1 | i | i | i | i | i | nt
CN(/N=C/c1cc(Br)cc(Br)c1O)c1cccc(C(F)(F)F)n1 | -7.14 | i | i | i | i | nt
Cc1cc(C(=O)OC(C(=O)Nc2cccc(C(F)(F)F)c2)c2ccccc2)c(C)o1 (stereo not given) | i | i | 9 | i | i | i
Cc1[nH]n2c(=O)cc(C(C)(C)C)nc2c1-c1ccccc1 | i | i | i | 15 | 8.6 | nt
OCCN(CCO)c1ccc(C(c2ccccc2Cl)c2ccc(N(CCO)CCO)cc2Cl)c(Cl)c1 | i | i | i | 11 | i | i
O=C1c2ccccc2C2(c3cc(C(F)(F)F)cc(C(F)(F)F)c3)NCCN12 (stereo not given) | i | i | i | 14 | i | nt
COCCNC(=S)Nc1ccc(Cl)c(Cl)c1 | i | i | 6 | i | i | i
c1ccc(-c2noc(CN3CCN(C(c4ccccc4)c4ccccc4)CC3)n2)cc1 | -7.15 | i | i | i | i | nt
Cc1ccc(S(=O)(=O)N2CCN(C(=O)c3c(-c4ccccc4)noc3C)CC2)cc1 | i | i | i | i | i | nt
CC(=O)c1cccc(S(=O)(=O)NCCC(=O)NC2CCCCCC2)c1 | nt | i | nt | nt | nt | nt
CCN(CC)S(=O)(=O)c1cccc2cccnc12 | i | i | i | i | i | i
CCOc1ccc(-c2c(=O)n(O)c3ccccc3[n+]2[O-])cc1 | i | i | i | 12 | 18.1 | nt
Cc1ccccc1C(=O)Nc1ccc(-c2nc3ccc(C(=O)c4ccccc4)cc3[nH]2)cc1 | i | i | 6 | i | i | i
CC1C(=O)C(C)C(c2ccccc2)N(N=O)C1c1ccccc1 (stereo not given) | nt | i | nt | nt | nt | nt
Cc1cccc(C(=O)NNC(=S)NC(=O)c2cccs2)c1 | i | i | i | i | i | nt
COc1ccc(-c2c[n+](CC(=O)OC3CC(C)CCC3C(C)C)c3n2CCC3)cc1 (stereo not given) | i | i | i | i | i | i
CC1CN(c2ccc(NC(=S)NNCCC#N)cc2)CC(C)O1 (stereo not given) | i | i | i | i | i | i
Cc1ccc(-c2cc([C@H]3[C@@H]4C=CCC[C@@]4(C)C(=O)N3Cc3ccccc3)ccc2F)cc1 | i | i | i | i | i | i
CCOC(=O)c1c(C)[nH]c(C(=O)CN(C)CC(=O)Nc2ccccc2C(F)(F)F)c1C | nt | -8.77 | nt | nt | nt | nt
CCC(=O)Oc1ccc2c(c1)O/C(=C\c1ccco1)C2=O | i | i | 6 | i | i | i
COc1cc(OC)c(NC(=S)Nc2cc(Cl)cc(Cl)c2)cc1Cl | i | i | 10 | i | i | i
CC1CCN(C(=S)NC(=O)c2cccc([N+](=O)[O-])c2)CC1 | i | i | i | 9 | 13 | nt
Cc1ccccc1-c1nc(S(=O)(=O)c2ccc(Br)cc2)c(NCc2cccnc2)o1 | i | -9.1 | i | i | i | i
Cn1c(-c2ccc(=O)[nH]c2)nc2ccccc21 | i | i | i | i | i | i
CCOc1ccc(S(=O)(=O)NC(C)C(=O)NCc2ccc3c(c2)OCO3)cc1 (stereo not given) | i | i | i | i | i | nt
CCN(CC)CC(=O)c1c(N)n(Cc2ccccc2)c(=O)n(C)c1=O | i | i | i | i | i | i
c1ccc(-c2nc3ccccn3c2-c2ccccc2)cc1 | i | i | i | i | i | nt
O=C1NC(=S)S/C1=C\c1ccc(SCc2ccccc2)o1 | nt | i | nt | nt | nt | 29.1
